Data set [1] concerns EGFR. As to conditions: ref [16],[17]; cited from earlier work.
In data set [2] the target is T1, EGFR kinase domain (Homo sapiens, UniProt P00533). Briefly: Radiometric kinase assay of Tail Peptide A phosphorylation. The data set is classed as biochemical. In a few lines:
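Buffer was 15 mM Tris pH 7.5, 0.02% v/v polysorbate 20, 10 mM MgCl2. A non-phosphorylatable test peptide (substrate Tyr→Ala) was added at varied concentrations. After 10 min at room temperature, reactions were quenched with 0.5% v/v phosphoric acid, spotted on phosphocellulose filters, washed, and scintillation-counted (four replicate filters).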

Data set [3] has as its target EGFR kinase domain (residues 672-998) (Homo sapiens, UniProt P00533). As to the kind of experiment: Enzyme-coupled kinase assay, wild type EGFR kinase domain. The data set is classed as biochemical.
For data set [4], the system named is I682Q EGFR kinase domain. Briefly: Enzyme-coupled kinase assay, I682Q mutant alone. The data set is classed as biochemical. As to conditions: 2 μM kinase domain; titration of Peptide C; 500 μM ATP; pH 7.5; room temperature. In a few lines:
(§1)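 Spectrophotometric enzyme-coupled kinase assay using N-terminally His6-tagged EGFR kinase domain (residues 672-998); mutants were made by site-directed mutagenesis and sequence-confirmed. Total kinase domain was 2 μM, with 1 μM of each mutant when paired. The test peptide substrate was titrated with 500 μM ATP in 10 mM MgCl2, 20 mM Tris pH 7.5 at room temperature. Specific rates came from at least triplicates; for pairs, Hill coefficients came from variable-slope log(agonist)-response fits.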

A further data set concerns V924R EGFR kinase domain. As to the kind of experiment: Enzyme-coupled kinase assay, V924R mutant alone. As to conditions: 2 μM kinase domain; titration of Peptide C; 500 μM ATP; pH 7.5; room temperature. The data set is classed as biochemical. The essentials:
as §1

The target of data set [5] is I682Q and V924R EGFR kinase domains (Homo sapiens, UniProt P00533, V948R). Briefly: Enzyme-coupled kinase assay, pair I682Q and V924R. As to conditions: 1 μM each. The data set is classed as biochemical. In a few lines:
as §1

Data set [6] has as its target I682Q/D813N and V924R EGFR kinase domains (Homo sapiens, UniProt P00533, V948R). Briefly: Enzyme-coupled kinase assay, pair I682Q/D813N and V924R. The data set is classed as biochemical. As to conditions: I682Q/D813N with V924R, 1 μM each; minimum of three replicates. The essentials: as §1
Data set [7] deals with T1, EGFR kinase domain. As to the kind of experiment: Immunoblot analysis of EGFR kinase domain autophosphorylation. As to conditions: 0-60 μM Peptide C; 800 nM EGFR kinase domain; 500 μM ATP; pH 7.5; 1 minute; room temperature; minimum of three replicates. The data set is classed as biochemical. A general note: In western blotting, separated proteins are transferred to a membrane and probed.

Data set [8] can be described thus: Dynamic light scattering of Peptide C. As to conditions: DLS, 25° C. The data set is classed as physicochemical. In a few lines:
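Test peptide at 1 mM, prepared in water, in 20 mM NaCl, or in assay buffer (15 mM Tris pH 7.5, 0.02% v/v polysorbate 20, 20 mM NaCl). DLS was run at 25° C with a 60 mW laser at 15% power and a 90° detection angle. Buffer components were filtered beforehand; the peptide itself was not filtered.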

Data set [9] can be described thus: Transmission electron microscopy of Peptide C alone. The data set is classed as physicochemical. As to conditions: 20, 40 and 80 μM, TEM. The essentials:
(§2)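 Test peptide at varied concentrations, without or with 2 μM wild-type or I682Q His-tagged EGFR kinase domain (residues 672-998), in 10 mM Tris pH 7.5, 20 mM NaCl, 0.02% v/v polysorbate 20. Samples were incubated about 10 min at room temperature, then adsorbed onto Formvar carbon-coated copper grids. Grids were negatively stained with three applications of 1% w/v uranyl acetate and imaged by transmission electron microscopy.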

Data set [10] deals with wild type EGFR kinase domain. Briefly: Transmission electron microscopy with wild type EGFR kinase domain. As to conditions: TEM. The essentials: as §2
Data set [11] concerns I682Q EGFR kinase domain. As to the kind of experiment: Transmission electron microscopy with I682Q EGFR kinase domain. As to conditions: different concentrations of Peptide C; 2 μM I682Q EGFR kinase domain; TEM. The essentials: as §2
Data set [12] deals with EGFR. As to conditions: reported value, cited from earlier work.
The mark [13] stands for this setting: Peptide C (2 μM EGFR) vs Tyrsub (8 μM EGFR).

“And” between values parts separate entries of the source, which are not always exact repeats. Identical values can stand only once. “Also recorded” adds a separate entry of the source. Where no end group is shown, it is not given here.

Turning to `CCCCCCCCCCCCC/C=C/[C@@H](O)[C@@H](N)CO` [sphingosine], the “aggregation and activation of EGFR” value in the data set on EGFR [1] was “can aggregate and activate EGFR in an apparently cooperative manner”.

One may read the EC50 as the concentration at which the effect is half-maximal. High values mean a less potent agent, low ones a more potent agent. Take RAHEEIAHFFFAKKK [Peptide C variant]: it took 45 µM to reach a half-maximal effect on EGFR kinase domain [2] (EC50).

The term Km denotes the substrate concentration at which the rate is half of its maximum. As for RAHEEIYHFFFAKKK [Peptide C], the “kcat, fold higher than for Tail Peptide A” value in [3] (Peptide C (2 μM EGFR) vs Tail Peptide A (8 μM EGFR)) was “roughly eight”. Besides, in [3] (setting [13]), the “catalytic efficiency (kcat/KM), fold higher than for Tyrsub” value is given as roughly 760 fold and the “kcat, fold higher than for Tyrsub” value is recorded as “roughly eight”. In addition, the “Hill coefficient (nH)” value in [3] (wild type kinase domain, 2 μM, 500 μM ATP, pH 7.5, room temperature, Hill equation fit, minimum of three replicates) was ~ 2.8 and ~3. In addition, the “activating properties with I682Q alone” value with I682Q EGFR kinase domain [4] is listed as “entirely abrogated”. Moreover, the “activating properties with V924R alone” value in the data set with V924R EGFR kinase domain is reported as “entirely abrogated”. For the same molecule, the “catalysis relative to wild type kinase domain” value in data set [5] (I682Q and V924R combined, 500 μM ATP, pH 7.5, room temperature) is reported as “about 60%”. Besides, the “Hill coefficient (nH)” value in data set [5] (I682Q with V924R, minimum of three replicates) is given as ~ 3.0. The “Hill coefficient (nH)” value in [6] is ~ 2.5. On EGFR kinase domain [7], the Tyr-845 phosphorylation result is listed as “increases in a dose-dependent manner”, the Tyr-974 phosphorylation entry is “same dose-dependent increase in phosphorylation” and the Tyr-992 phosphorylation result is given as “same dose-dependent increase in phosphorylation”. Further, in [8] (1 mM in 20 mM sodium chloride), the aggregation entry was “aggregation to an intermediate degree between the aqueous solution and the buffered samples”. The aggregation entry in [8] (1 mM in water) is “limited aggregation”. Besides, the hydrodynamic radius in data set [8] (1 mM in water, polydisperse distribution) is 1-10 nm. In [9] (10 mM Tris, pH 7.5, 20 mM NaCl, 0.02% polysorbate 20), the fibril length entry was “several hundreds”. For the same molecule, in data set [9], the “dependence of fibril morphology on concentration” value is given as “appears to be independent of Peptide C concentration” and the globular aggregates result was “Globular aggregates closely associated with the fibrils are also observed”. Further, the “small, dispersed EGFR aggregates” value in [10] (20 μM Peptide C, 2 μM EGFR kinase domain) is given as “also observed”. Also, the “small, dispersed EGFR aggregates” value in data set [10] (80 μM Peptide C, 2 μM EGFR kinase domain) is given as “not observed”. In addition, the “fibrils and globular aggregates with EGFR kinase domain” value in data set [10] (20 and 80 μM Peptide C, 2 μM EGFR kinase domain, about 10 minutes) is on record as “forms fibrils in the presence of EGFR; also recorded: Fibrils similar to those formed by Peptide C alone as well as globular aggregates localized near the fibrils are observed”. Further, in data set [10] (Peptide C with 2 μM EGFR kinase domain), the “fibril edges with EGFR kinase domain” value is recorded as “the fibril edges are less defined; also recorded: appear less crisp”. Moreover, the “appearance with I682Q EGFR kinase domain compared with wild type” value with I682Q EGFR kinase domain [11] was “appear indistinguishable from wild type”. Also, the Km in the data set on EGFR [12] (ref [5],[9]) was 128 µM. Further, the “catalytic efficiency, kcat/KM, fold higher than for Tail Peptide A” value in the data set with EGFR [12] (ref [9]) was ~ 26 fold.

Turning to poly-arginine, the “aggregation and activation of EGFR” value in the data set on EGFR [1] was “can aggregate and activate EGFR in an apparently cooperative manner”.

Take poly-lysine: in the data set on EGFR [1], the “aggregation and activation of EGFR” value was “can aggregate and activate EGFR in an apparently cooperative manner”.

Turning to protamine, in the data set on EGFR [1], the “aggregation and activation of EGFR” value is “can aggregate and activate EGFR in an apparently cooperative manner”.

The record behind these values is article PMC4048812 (The Biochemical journal, 2013).
